# Read-outs that look alike come from different tables or passages of the source.
# Assays:
# [1] = cited from earlier work
# [2] = Biodistribution in rats by ICP-MS; details: rat, in vivo
# [3] = T1 relaxivity; assay type: physicochemical; details: for Relaxivity r1 in pH 7.4 buffer: pH 7.4 Tris buffer
# [4] = rat, in vivo
# [5] = in vivo; details: rat
# [6] = tested on: carotid artery thrombus (fibrin); assay: MR imaging of carotid artery thrombosis in a rat model, 1.5T; assay type: in vivo
# Summary of the method: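 In a rat carotid artery thrombosis model, 3D T1-weighted gradient-echo MRI with arterial inflow suppression was run at 1.5T. Scans were taken before and immediately after injection of 10 μmol/kg probe (40 μmol/kg metal) and repeated over 1 h; N=4 per probe. Thrombus-to-muscle and contralateral vessel-to-muscle CNR were followed over time. Thrombosis was confirmed by H&E histology. Error bars are SEM.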
# [7] = Variable temperature 17O NMR: hydration state and water exchange; assay type: physicochemical; details: for ΔH^≠: water exchange; for kex^310: water exchange rate at 310 K
# Summary of the method: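 Transverse relaxivity of H217O was measured with the Mn complex present across a range of temperatures. The data were fitted to derive water exchange parameters, including kex at 310 K and ΔH, and the Mn-17O hyperfine coupling constant.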
# [8] = Mn blood pharmacokinetics and plasma speciation in rats; details: rat, HPLC-ICP-MS
# [9] = assay type: physicochemical; details: 1 mM complex, 25 mM Zn2+, 50 mM pH 6.0 MES buffer, 37 °C, 1.4T
# [10] = Mn2+ thermodynamic stability constants by pH-potentiometry; assay type: physicochemical
# Summary of the method: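 The ligand was titrated by pH-potentiometry in the presence of 1 equiv MnCl2 at 25 °C and I = 0.15 M NaCl. KML = [ML]/([M][L]) and KHML = [HML]/([ML][H]). Effective formation constants were derived at pH 7.4. pMn is -log[free Mn] when [M] = [L] = 10 μM.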
# [11] = Dynamic MRI clearance kinetics in mice; assay type: in vivo, balb/C mouse; details: 60 μmol/kg i.v., monoexponential fit of nSNR vs time
# [12] = biological target: bovine serum albumin (BSA) (Bos taurus, UniProt P02769); assay: Protein bound fraction by ultra-filtration; assay type: in vitro ADME; details: 150-300 μM solution
# [13] = assay type: physicochemical; details: from Kcomp determined using CDTA challenge
# Summary of the method: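 The conditional stability constant at pH 7.4 came from direct competition of the Mn complex with CDTA, with species monitored by LC-MS. The effective constant was derived from the competition constant Kcomp. pMn was calculated as -log[free Mn] with [M] = [L] = 10 μM.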
# [14] = Mn tissue content by ICP-MS 24h after injection in mice; assay type: in vivo, mouse
# Summary of the method: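 Mice (N=4) received test compound i.v. at 60 μmol/kg. Tissue Mn was measured by ICP-MS at 24 h and compared with endogenous Mn in naive mice (N=4). Results were expressed as nmol/g and as %ID/g. Elevation above baseline was tested at P<0.05.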
# [15] = Protein bound fraction by ultra-filtration; assay type: in vitro ADME, bovine; details: 150-300 μM solution
# [16] = rat, plateau by 35 minutes post injection
# bovine serum albumin (BSA), sequence (P02769 25-607): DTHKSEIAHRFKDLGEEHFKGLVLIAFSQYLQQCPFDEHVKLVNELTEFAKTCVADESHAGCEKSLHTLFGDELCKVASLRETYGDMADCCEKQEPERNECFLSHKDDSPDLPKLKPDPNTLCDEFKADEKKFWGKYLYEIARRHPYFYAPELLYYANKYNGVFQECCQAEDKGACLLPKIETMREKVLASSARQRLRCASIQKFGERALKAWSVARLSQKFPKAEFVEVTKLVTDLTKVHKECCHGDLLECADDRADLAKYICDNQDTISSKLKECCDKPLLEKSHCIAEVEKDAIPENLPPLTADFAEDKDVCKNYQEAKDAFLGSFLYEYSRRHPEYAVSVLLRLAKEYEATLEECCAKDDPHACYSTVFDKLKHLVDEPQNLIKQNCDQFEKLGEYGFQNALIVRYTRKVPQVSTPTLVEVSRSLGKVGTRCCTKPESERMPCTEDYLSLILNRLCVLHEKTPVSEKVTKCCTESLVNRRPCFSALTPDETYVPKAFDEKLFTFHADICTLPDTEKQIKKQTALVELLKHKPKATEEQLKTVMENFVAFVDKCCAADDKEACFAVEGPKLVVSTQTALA
compound,measurement,setting,value
O=C([O-])CN1CCN(CC(=O)[O-])CCN(CC(=O)[O-])CCN(CC(=O)[O-])CC1.[Gd+3] [Gd-DOTA],Relaxivity in plasma,[1],3.6 mM⁻¹ s⁻¹
CC[C@H](C)[C@H](NC(=O)[C@H](Cc1ccc(O)cc1)NC(=O)[C@@H]1CSSC[C@H](NC(=O)[C@@H](CCC(=O)O)NC(=O)[C@H](Cc2ccc(O)cc2)NC(=O)[C@H](CNC(=O)c2ccc(CN(CC(=O)O)C3CCCCC3N(CC(=O)O)CC(=O)O)nc2)NC(=O)c2ccc(CN(CC(=O)O)C3CCCCC3N(CC(=O)O)CC(=O)O)nc2)C(=O)N2C[C@H](O)C[C@H]2C(=O)N[C@@H](Cc2ccc(O)c(Cl)c2)C(=O)NCC(=O)N[C@@H](CC(C)C)C(=O)N1)C(=O)N[C@@H](CCC(N)=O)C(=O)NCc1ccc(CNC(=O)[C@H](CNC(=O)c2ccc(CN(CC(=O)O)C3CCCCC3N(CC(=O)O)CC(=O)O)nc2)NC(=O)c2ccc(CN(CC(=O)O)C3CCCCC3N(CC(=O)O)CC(=O)O)nc2)cc1 (stereo partly shown) [Mn-FBP],Eliminated after 24 hr,[2],> 99%
same,Mn in muscle at 24h,[2],0.02±0.02% of the injected dose per gram tissue
same,Molecular relaxivity relative to per Mn values,[3],4 fold
same,Relaxivity in human fibrinogen solution compared with buffer,"[3]; 1.4 T, 37 °C",unchanged
same,Relaxivity r1 in 4.5% w/v BSA solution,"[3]; 1.4 T, 37 °C, per Mn",11.4 mM⁻¹ s⁻¹
same,Relaxivity r1 in bovine blood plasma,"[3]; 1.4 T, 37 °C, per Mn",10.7 mM⁻¹ s⁻¹
same,Relaxivity r1 in human fibrin gel,"[3]; fibrinogen converted to fibrin gel, 1.4 T, 37 °C, per Mn",13.5 mM⁻¹ s⁻¹
same,Increase in relaxivity in the presence of fibrin,[3]; human fibrin gel vs buffer,60%
same,Relaxivity r1 in pH 7.4 buffer,"[3]; 1.4 T, 37 °C, per Mn",8.5 mM^-1s^-1
same,Per Mn relaxivity relative to [Mn(PyC3A)(H2O)]^-,[3]; pH 7.4 buffer,4 fold
same,Total Mn blood clearance t1/2,[4],22.6 ± 6.8 min
same,half-life,[5],23.5 ± 13.4 min
same,Thrombus enhancement compared with EP-2104R,[6]; rat model of arterial thrombosis,equivalent thrombus enhancement
same,Increase of thrombus-to-muscle CNR post injection,"[6]; rat, 10 μmol/kg probe",more than 5 fold
same,"Peak CNR vs. muscle, contralateral vessel",[6]; [16],5.6±1.5
same,"Peak CNR vs. muscle, thrombus",[6]; [16],32.9±4.0
same,Hydration state (q),[7],1
same,Mn-17O hyperfine coupling constant AO/ħ,[7],2.82±0.040 ×10^7 rad/s
same,Water exchange rate kex,[7]; 37 °C,1.1e+08 s⁻¹
same,ΔH^≠,[7],39.7 kJ/mol
same,kex^310,[7],1.1±0.04 ×10^8 s^-1
same,Mn dechelation in blood plasma (Mn speciation),[8],no evidence of Mn dechelation
O.O=C([O-])CN(CC(=O)[O-])C1CCCCC1N(CC(=O)[O-])CC(=O)[O-].[Mn+2] (stereo not shown) [[Mn(CDTA)(H2O)]^2-],Pseudo-first order rate constant of transmetallation,[9],1.10±0.01 × 10^-3 s^-1
"O=C(O)CN(CC(=O)O)C1CCCCC1N(CC(=O)O)Cc1ccccn1 (stereo not drawn) [PyC3A, N-picolyl-N,N′,N′-trans-1,2-cyclohexylenediaminetriacetate]",pH by which complexation is complete,"[10]; 1 mM each Mn2+ and PyC3A, 0.15M NaCl, 25 °C",4.5
O=C([O-])CN(CCN(CC(=O)[O-])CC(=O)[O-])CCN(CC(=O)[O-])CC(=O)[O-].[Gd+3] [[Gd(DTPA)(H2O)]^2-],Relaxivity in plasma,[1],4.1 mM⁻¹ s⁻¹
same,Pseudo-first order rate constant of transmetallation,[9],1.41±0.31 × 10^-2 s^-1
O.O=C([O-])CN(CC(=O)[O-])C1CCCCC1N(CC(=O)[O-])Cc1ccccn1.[Mn+2] (stereo not shown) [[Mn(PyC3A)(H2O)]^-],logKML,"[10]; Mn(II) complex, pH-potentiometry, 25 °C, I = 0.15 M NaCl",14.14
same,logKpH 7.4 (effective formation constant at pH 7.4),"[10]; from potentiometric titration, 25 °C, 0.15 M NaCl",11.34
same,Stability relative to [Mn(DPDP)]^3- at pH 7.4,[10]; pH 7.4,> 10^5 times
same,Relaxivity r1 in 4.5% w/v BSA solution,"[3]; 1.4 T, 37 °C, per Mn",3.4 mM⁻¹ s⁻¹
same,Relaxivity r1 in bovine blood plasma,"[3]; 1.4 T, 37 °C, per Mn",3.8 mM⁻¹ s⁻¹
same,Relaxivity r1 in pH 7.4 buffer,"[3]; 1.4 T, 37 °C, per Mn",2.1 mM^-1s^-1
same,Blood clearance t1/2,[11],7.8 ± 3.0 min
same,Fraction protein bound in 4.5% w/v BSA solution,[12],1-5%
same,logKpH 7.4 (effective formation constant at pH 7.4),[13],11.40
same,Elimination by 24h,[14],> 99%
same,Injected dose remaining in the body at 24 hours,[14],less than 1%
same,Mn levels in all other tissues at 24h vs naïve mice,"[14]; 60 μmol/kg i.v., ICP-MS",not elevated above endogenous basal levels
same,Mn remaining in liver and kidneys at 24h,"[14]; 60 μmol/kg i.v., ICP-MS",< 0.05 %ID/g
same,Pseudo-first order rate constant of transmetallation,[9],6.76±0.03 × 10^-4 s^-1
same,Hydration state (q),[7],1
same,Mn-17O hyperfine coupling constant AO/ħ,[7],2.87±0.080 ×10^7 rad/s
same,ΔH^≠,[7],37.2 kJ/mol
same,kex^310,[7],1.0±0.02 ×10^8 s^-1
same,Fraction protein bound in plasma,[15],1-5%
